For 71 compounds, cytotoxicity results are on record in ChEMBL document CHEMBL4513216, “Probing the Open Global Health Chemical Diversity Library for Multistage-Active Starting Points for Next-Generation Antimalarials” (ACS Infect Dis, 2020).

This data set in a line: Toxicity liver stage against HepG2, at 10uM. In kind it is cell-based. Details: test concentration 10 uM, cell line HepG2-A16-CD81EGFP. The conditions noted are these: human, HepG2-A16-CD81EGFP cells; read-out: INHIBITION
Put shortly:
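Uninfected HepG2-A16-CD81EGFP cells, 3 × 10^3 per well, 1536-well, plated on prespotted compound at 10 μM final, parasite-free screening media added to match infected plates; puromycin 10 μM positive, DMSO 0.5% negative; run in parallel with 48 h PbLuc assay at 37 °C, 5% CO2; viability by CellTiter-Glo luminescence, normalized to controls.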
As for `NC(=O)C(Cc1ccccc1)NS(=O)(=O)Cc1ccccc1Cl` (stereo unspecified), the cytotoxicity at 10 µM worked out at 7.56%.

For the compound `CC(C)CN1CCOC[C@H](Oc2ccc(S(C)(=O)=O)cc2)C1`, the cytotoxicity at 10 µM was -1.67%. The value for `CCC1CN(CC(=O)NCCN2CCCCC2)c2ccccc2S1` (stereo unspecified) was -10%; that for `COc1ccc2nnc(CCC(=O)NCc3cccn3C)n2n1` was -10.1%; that for `O=c1c(S(=O)(=O)N2CCCCC2)cccn1Cc1ccccc1Cl` was 10.6%. `O=C(NCCN1CCC(c2cccs2)CC1)Nc1cccs1`: the cytotoxicity at 10 µM is -20.6%.

Consider `CC(C)c1cc2c(s1)NC(c1ccccc1)NC2=O` (stereo unspecified), for which the cytotoxicity at 10 µM was found to be 8.82%. To `CCS(=O)(=O)N1CCC(c2nn(CCN(C)C)c3ncccc23)C1` (stereo unspecified) belongs -4.88%. The value for `CCC1CNCc2cc3c(OC)ccc(OC)c3nc2O1` (stereo unspecified) was -4.22%; that for `O=C1CN([C@@H]2CC[C@@H](NS(=O)(=O)c3ccc(F)cc3)[C@H]2O)CCN1` was -2.11%; that for `Cc1cc(N2CCC(O)CC2)nc(C2CCCN2C)n1` (stereo unspecified) was -1.89%. As for `COc1ccccc1CC(C)CC(=O)NS(=O)(=O)C(C)C` (stereo unspecified), the cytotoxicity at 10 µM came out at 4.56%.

On to `N#Cc1cc(F)ccc1CN1CCCCC1Cn1cncn1` (stereo unspecified), for which the cytotoxicity at 10 µM was 5.41%.

Regarding `CNC(=O)c1coc(-c2csc(C)n2)c1`, the cytotoxicity at 10 µM is 6.96%.

For `CCS(=O)(=O)NCCN1CCc2ccc(F)cc2C1C` (stereo unspecified), the cytotoxicity at 10 µM was determined as 6.88%. To `CC(Nc1ccn(CCS(C)(=O)=O)n1)c1ccc(C#N)cc1` (stereo unspecified) belongs 8.64%.

For `CCC(C)(C)NC(=O)c1ccc(NC(=O)NCc2cc(C)no2)cc1`, the cytotoxicity at 10 µM came to 0.696%.

Consider `COc1ccnc(N2CCN(Cc3ncc(C(C)(C)C)o3)CC2)n1`, for which the cytotoxicity at 10 µM is -7.2%.

Regarding `CN(CC(=O)NS(=O)(=O)c1ccsc1)Cc1ccccc1`, the cytotoxicity at 10 µM is -5.1%.

For the compound `COc1cc(C(=O)NC(C)c2cccs2)cc2c1OCCO2` (stereo unspecified), the cytotoxicity at 10 µM is -18.2%. To `COC(CNC(=O)c1ccc(NC(C)=O)cc1)c1cccc(Cl)c1` (stereo unspecified) belongs 7.72%; to `CN(Cc1cnn(C)c1)C(=O)CCc1ccc2c(c1)OCO2`, -2.59%; to `O=C(Nc1nc(-c2ccccc2)ns1)N1CC[C@H](O)C1`, 10.5%. `N#Cc1cc(NC(=O)c2cc[nH]n2)ccc1N1CCC(O)CC1`: the cytotoxicity at 10 µM was -0.758%. To `O=C1NCCCCC1Sc1n[nH]c(=O)n1C1CC1` (stereo unspecified) belongs 5.24%; to `NC(=O)C1CCN(Cn2nc(-c3ccc(F)cc3)oc2=O)C1` (stereo unspecified), 14.6%.

For the compound `CC(=O)N(C)C1CCN(C(=O)c2cccc3c2ccn3C)CC1`, the cytotoxicity at 10 µM was found to be 1.56%. On to `FC(F)c1nnc2ccc(N3CCC4(CCOC4)C3)nn12` (stereo unspecified), for which the cytotoxicity at 10 µM turned out to be 9.2%.

For the compound `CCCn1nc2c(cc1=O)CN(CC(=O)N(C)c1nccs1)CC2`, the cytotoxicity at 10 µM was 1.25%. The value for `O=C(c1cc(Cl)c[nH]1)N1CCN(CCc2ccccn2)CC1` was 19.2%. The value for `Cc1cc(C)n(CC2CCCN2C(=O)c2ccc3c(c2)nnn3C)n1` (stereo unspecified) was -17.3%. On to `O=C(NCC1Cn2nnc(-c3cccc(F)c3)c2CO1)c1ccc[nH]1` (stereo unspecified), for which the cytotoxicity at 10 µM came to 1.46%.

Regarding `O=C(NC1CCCC1)N1CCC2(CC1)CC(Oc1cccnc1)CO2` (stereo unspecified), the cytotoxicity at 10 µM is -5.6%.

For `O=C1OCCN1Cc1cccc(C(F)(F)F)c1F`, the cytotoxicity at 10 µM was -0.524%.

In the case of `Nc1nc(CCCNC(=O)C2CCCN(Cc3ccco3)C2)cs1` (stereo unspecified), the cytotoxicity at 10 µM was -0.745%. As to `COc1cc(C)cc(OC)c1C(C(=O)O)N(C)Cc1c(C)nn(C)c1C` (stereo unspecified), the cytotoxicity at 10 µM was determined as 7.34%. To `Cc1cc(C)n(C2CN(C(=O)c3cn4ccsc4n3)C2)n1` belongs 4.99%; to `CC(C)[C@@H]1CN(Cc2ccccn2)C[C@H]1NS(=O)(=O)N(C)C`, -0.869%; to `CCOCCn1nc(C)cc1C(=O)N1CCC2(CC1)[C@H](O)C[C@@H]2OCC`, 4.35%. The value for `CCc1ncc2c(n1)CN(c1nc(C)ccc1C(=O)O)C2` was 8.25%. Take `O=C(Cn1cccn1)NCC1CCN(Cc2cc3ccccc3[nH]2)C1` (stereo unspecified): the cytotoxicity at 10 µM stood at 7.11%.

As to `CCc1nccn1CCC(=O)N1CCOC(c2ccc(F)cc2)C1` (stereo unspecified), the cytotoxicity at 10 µM is -12.5%. Consider `CC(=O)c1ccc(C(=O)N(C)Cc2nc(-c3ccccn3)no2)s1`, for which the cytotoxicity at 10 µM stood at 2.45%. The value for `CN(Cc1cc2n(n1)CCCNC2)Cc1n[nH]c2c1CCC2` was 3.04%. The value for `c1ccc(-c2ncc(CN3CCC4(CCNCC4)C3)cn2)cc1` was -5.71%. The value for `CN(C)C(C(=O)NCC1(Cn2cccn2)CC1)c1ccc(F)cc1` (stereo unspecified) was 3.65%; that for `CN1CCN(C)C2(CCN(Cc3ccc(C4CCCCO4)o3)CC2)C1` (stereo unspecified) was 0.0773%; that for `CC(NC(=O)CCCc1ccc(Cl)cc1)c1nnn[nH]1` (stereo unspecified) was 0.292%. Turning to `CNC(=O)[C@@H]1C[C@@H](N)CN1C(=O)CCSCc1ccc(F)cc1`, the cytotoxicity at 10 µM is -17.6%. The value for `CS(=O)(=O)c1ccc(-c2cc(O)cc(CCC3CCCCN3)c2)cc1` (stereo unspecified) was 0.292%. The value for `O=C(C1CCCCO1)N1CCc2ncnc(NCc3ccon3)c2CC1` (stereo unspecified) was 13.1%. The value for `CCNC(=O)[C@@H]1C[C@@H](N)CN1C(=O)C1(c2ccc(OC)cc2)CCCC1` was 3.95%; that for `CC(CCn1cccn1)NCc1n[nH]c2c1CCCCC2` (stereo unspecified) was -3.98%; that for `O=C1CCCN1CCCC(=O)N1CCC2(CC1)[C@H](O)C[C@@H]2O` was -2.38%. Regarding `O=C(CCCc1cn[nH]c1)N1CCOCC(O)C1` (stereo unspecified), the cytotoxicity at 10 µM was -23%.

On to `Cc1nn(C)c(C)c1C1CCCN1C(=O)c1ccc(C(N)=O)cn1` (stereo unspecified), for which the cytotoxicity at 10 µM was -4.34%.

As for `CCC(C)C(=O)NS(=O)(=O)c1ccc(C#N)cc1C(F)(F)F` (stereo unspecified), the cytotoxicity at 10 µM is -5.25%. For the compound `CC(C)c1cc(NC(=O)CN2CCC(C(N)=O)CC2)on1`, the cytotoxicity at 10 µM is -6.37%. Regarding `Cc1cnn(CC2CN(Cc3csc(C(C)C)n3)CCO2)c1` (stereo unspecified), the cytotoxicity at 10 µM amounted to 5.58%. The value for `CN(C)c1cc(CNC(=O)c2ccc(O)nc2)ccn1` was -16%. The value for `COc1cccc(Nc2nc(C3CCNCC3)c3ccccn23)c1` was -2.67%; that for `OC1CCN(c2cncc(CCC3CCCN3)n2)CC1` (stereo unspecified) was -0.24%. The value for `CC(C)N1CCCC1c1cc(CO)[nH]n1` (stereo unspecified) was 6%; that for `Cn1cc(C(=O)NCc2cn3c(n2)CN(CC2CCOCC2)CC3)cn1` was -12.9%; that for `O=S(=O)(c1ccccc1)N1C[C@@H]2COC[C@]2(CN2CCOCC2)C1` was 2.32%. For the compound `CN(C)C(=O)c1cnc2n1CCN(Cc1ccccc1)C2`, the cytotoxicity at 10 µM was 7.05%. As for `c1cc(CN2C[C@H](OCC3CCOCC3)[C@H]3COC[C@H]32)cs1`, the cytotoxicity at 10 µM was determined as 9.86%. The value for `CCCN1CCCn2c(nc(CNC(=O)c3cnoc3C)cc2=O)C1` was 2.32%; that for `CNC(=O)[C@H]1C[C@H]2CN(Cc3ccc(C)cc3)C[C@@H]1O2` was 1.82%; that for `COc1ccc(OC)c(C(=O)N2C[C@@H]3CC[C@H]2CN(C)C3)c1` was 4.61%. The value for `O=C(CSc1ccncc1)N1C[C@@H]2CC[C@H]1CN(Cc1cccnc1)C2` was 4.66%.
